From the EternaBench riboswitch data

System: MS2 coat protein
Assay: apparent Kd, MS2 coat protein; higher = weaker binding; RNA-MaP array; tryptophan 2.4 mM where present
Summary of the method: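 Apparent Kd: the median of filtered binding-curve fits from single clusters. Designs were transcribed on Illumina sequencing-chip clusters by stalled E. coli RNA polymerase and titrated with SNAP-549-labelled MS2 coat protein from 0.7 or 1.5 nM, doubling to 3 µM, in 100 mM Tris-HCl pH 7.5, 80 mM KCl, 4 mM MgCl2, BSA, DTT, yeast tRNA and Tween-20. Each series ran without and then with constant ligand, and green signal was normalised to red-channel RNA signal and control-cluster median Fmax.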

[1] = designed as: ON switch for tryptophan, no ligand
[2] = ligand present: tryptophan, designed as: ON switch for tryptophan
[3] = designed as: OFF switch for tryptophan, no ligand
[4] = ligand present: tryptophan, designed as: OFF switch for tryptophan

| Sequence | apparent Kd [1] [nM] | apparent Kd [2] [nM] | apparent Kd [3] [nM] | apparent Kd [4] [nM] |
| --- | --- | --- | --- | --- |
| AAAGCCACUUCGGCCGCCACUACAACAUGAGGAUCACCCAUGUACCUCGUGUACGGUCCGAGGAGUAGGACCGGGAAGUGGUGGA | 132 | 52.8 |  |  |
| AACAUACAAUAAUAGGUGGAUAUAAGGCGGCGAGGACCGGUACGGCCGCCACUCGCGUACAUGAGGAUCACCCAUGUCUGAAACU | 23.2 | 28.1 |  |  |
| AAGCUUCGCAUAGGAAAACUAUGUGAAGCUCGAGGACCGGUACGGCCGCCACUCGUCCUCAACAUGAGGAUCACCCAUGUAAUAA |  |  | 22.5 | 28.2 |
| AAUGUAUGGCACAUGAGGAUCACCCAUGUGCGAGGACCGGUACGGCCGCCACUCGGUCCUGGGAUCUUACCACUAUACAUUAAUG |  |  | 10 | 13.1 |
| AAUGUGAAGGCGGCCGCCACUGAUAAUAGACAUGAGGAUCACCCAUGUAUAAAUCCUCAAUAAGACAGGACCGGGCCAACUACGU |  |  | 105 | 125 |
| ACAUGAGGAUCACCCAUGUGCAUCACCCGACGAGGACCGGUACGGCCGCCACUCGGGUAUAUAUUUACAUCGGGUGAUUUUACGU | 22.8 | 21 |  |  |
| ACAUGAGGAUCACCCAUGUGUGUAAAUCCUCGAGGACCGGUACGGCCGCCACUCGAACGAGUGUAAGUUGAAUGUAACAUUCAAC | 85.5 | 33.7 |  |  |
| ACGGAGAUGUCGGCCGCCACUGAACUCAUGUUCAACAUGAGGAUCACCCAUGUACCUUAGUUUAUCAGGACCGGGACAUAUACGA |  |  | 116 | 48.1 |
| AGAGCAUUGACGGCCGCCACUCAUGUCACAUGAGGAUCACCCAUGUGAUGGGUGAUCGCCCGGUUGAGGACCGGGUCAAUGCUCA | 43 | 28.5 |  |  |
| AGAUGAGUCACGGCCGCCACUCACUUCAGGUUCACCCUUGGUUAACAUGAGGAUCACCCAUGUGGGAGGACCGGGUGAUGAGCAU |  |  | 16.2 | 12.8 |
| AGCAACAAGUCGGCCGCCACUCAUAUUACAUGAGGAUCACCCAUGUUUACAUCAAGGUCAUAAUAGAGGACCGGGACAGUUGCAU | 34.1 | 23.7 |  |  |
| AGCCACUCGAGUGAUCCUCACGAGUGGCUACGAGGACCGGUACGGCCGCCACUCGAAUUAACAUGAGGAUCACCCAUGUAAUAAU | 152 | 39.6 |  |  |
| AGCUACUCGUUCCUCAUGUACGAGUGGCAACGAGGACCGGUACGGCCGCCACUCGAAUAAACAUGAGGAUCACCCAUGUACAAAU | 54.6 | 120 |  |  |
| AGGUGCUGAUCGGCCGCCACUGAGAGGACGUGAACUUUAGCUGGUUACAUGAGGAUCACCCAUGUCAGGACCGGGAUUAGUUUGC |  |  | 9.26 | 17.4 |
| AGUACAUGAGGAUCACCCAUGUGCCGGUAACGAGGACCGGUACGGCCGCCACUCGAUGUACCUCAAUUUGAUUGAGAUAAGAAAA | 41 | 17.4 |  |  |
| AGUAUUGGAAACAGUACUAGUGAUCCGGUCCGAGGACCGGUACGGCCGCCACUCGAUUUAAAUAAACAUGAGGAUCACCCAUGUA |  |  | 13.8 | 25.2 |
| AUAACAUGAGGAUCACCCAUGUAUUGGUUACGAGGACCGGUACGGCCGCCACUCGUAUUAUAGUGGUAUUUUGUUUAUAUGAUAA | 12.6 | 14.1 |  |  |
| AUAAGCUGUACCGGAAUAUCCUCAUGUAUACGAGGACCGGUACGGCCGCCACUCGAUAACAUGAGGAUCACCCAUGUAAUAAUAA |  |  | 11.2 | 11.2 |
| AUAUAUACAUGAGGAUCACCCAUGUUAUUACGAGGACCGGUACGGCCGCCACUCGAUAGAGUAGAAGUAAAUUUUAAUUCAUGUA | 14.5 | 13 |  |  |
| AUGCAGAGCACGGCCGCCACUCCAUGUAUACAUGAGGAUCACCCAUGUAAUUUGUAUUUUUUAUAGAGGACCGGGUGAAAUGCAA | 34.3 | 18.2 |  |  |
| CACGAAAGAUCGGCCGCCACUAUUUGAUGUGUUCUUUCACAUGAGGAUCACCCAUGUUCUUUCUUUAGGACCGGGAUUGAGCGUG |  |  | 99.4 | 49.5 |
| CGAAUAUAGACGGCCGCCACUCUACAAACAUGAGGAUCACCCAUGUUCACAUAGAGGAAACUCAUGAGGACCGGGUCAUAGGCUU | 23.4 | 20 |  |  |
| CUACAUUUGUAGAAACCGGUCAACAUUAUUCGAGGACCGGUACGGCCGCCACUCGUAUAUUUUAAUACAUGAGGAUCACCCAUGU | 11.6 | 12.1 |  |  |
| GAGGAAACUCACAUGAGGAUCACCCAUGUACGAGGACCGGUACGGCCGCCACUCGAAACCAUGGGCGGUUGUACAUGGAAACAUG |  |  | 24.8 | 74.8 |

| Sequence | apparent Kd [1] [nM] | apparent Kd [2] [nM] | apparent Kd [3] [nM] | apparent Kd [4] [nM] |
| --- | --- | --- | --- | --- |
| GAGUAGAAGACGGCCGCCACUAAACAUGAGGAUCACCCAUGUCGUGAUCCGUUACCUAGAGUAGAUAGGACCGGGUCAUAUAGUC |  |  | 30.4 | 30.9 |
| GAUAUGGAAACAUGUCAGAUCCUUACCGGUCGAGGACCGGUACGGCCGCCACUCGAAAAUAAUAAACAUGAGGAUCACCCAUGUA |  |  | 14.4 | 32 |
| GAUCGACAAAACGUCUAGGAAAACUAGACGCGAGGACCGGUACGGCCGCCACUCGUCCUCACAUGAGGAUCACCCAUGUACGAUC |  |  | 31.5 | 177 |
| GAUUAAACAUGAGGAUCACCCAUGUAUAUACGAGGACCGGUACGGCCGCCACUCGUAAACGAGUAUCCUCGAAUAAACAUGAUAA | 134 | 42.7 |  |  |
| GCAUCCUAGUCGGCCGCCACUGGUACGAACACCUUCACCCGUGUGCACAUGAGGAUCACCCAUGUUAGGACCGGGACUAGGAUGC | 8.2 | 7.99 |  |  |
| GCCGCGGCCGCGAUACACAUGGGUAUGUAACGAGGACCGGUACGGCCGCCACUCGAGAUAAUGUACAUGAGGAUCACCCAUGUAC |  |  | 11.5 | 13.3 |
| GCGUUCUCUGCGGCCGCCACUCAAGGAGCUACAUAGCUCCUAGACAUGAGGAUCACCCAUGUGGCGAGGACCGGGUAGAUCCUUA | 202 | 168 |  |  |
| GGAGUCGUCACGGCCGCCACUGCGGUGGUGUGACAUGAGGAUCACCCAUGUUGUCAUGCGGCCCUUAGGACCGGGUGUCGGUUCC |  |  | 51.5 | 59.1 |
| GGCACAUAGUCGGCCGCCACUAGAAUAAGAAGGGAAAACAUGAGGAUCACCCAUGUAAAAGGGACUAGGACCGGGACUAUGUGCC |  |  | 13.9 | 13 |
| GGGCGCGUGGACCGGCGUGCUCCGCUCCGUCGAGGACCGGUACGGCCGCCACUCGACAUGAGGAUCACCCAUGUGUGAGCUCGCG |  |  | 55.2 | 281 |
| UAAACUACACAUGAGGAUCACCCAUGUGGCCGAGGACCGGUACGGCCGCCACUCGUGUGUUAAUAAAAGAACUGCAAGAUUCUUU | 126 | 92.6 |  |  |
| UAAUAAGUGCCGGUUCUCAGAUCCUCAUGUCGAGGACCGGUACGGCCGCCACUCGAAACAUGAGGAUCACCCAUGUAAUAAUAAU |  |  | 51.8 | 34.1 |
| UACAUGAGGAUCACCCAUGUCCCAUGUGAACGAGGACCGGUACGGCCGCCACUCGAAUAAGGCGGCACAUGAGGAUCACCCACAU | 284 | 712 |  |  |
| UACUUGCUGACGGCCGCCACUAGAACAUGAGGAUCACCCAUGUACCCGGUCCUAAUCCUCAUGACUAGGACCGGGUCAGCAAGAU |  |  | 22.4 | 21.5 |
| UAUCGUCAGACGGCCGCCACUAGAACAUGAGGAUCACCCAUGUACCCGGUCCAUUCCUCAUUAACUAGGACCGGGUCUGACGAAU |  |  | 125 | 30.2 |
| UAUCGUCAGACGGCCGCCACUAGAACAUGAGGAUCACCCAUGUACGGCCGCCCGGUAUGGGUGUCUAGGACCGGGUCUGACGAAU |  |  | 30.4 | 39 |
| UCCUGCAGAGCGGCCGCCACUGUAUUGCGUGAGGAUGACCCAACAUGAGGAUCACCCAUGUUGUUUAGGACCGGGCUUGCCACGA |  |  | 14.2 | 15.5 |
| UGGAGUAGGACGGCCGCCACUAUACAAUGUGUAUACAUGAGGAUCACCCAUGUAAUCCUCGGAGAUAGGACCGGGUCAAGUUGUG |  |  | 53.6 | 50.5 |
| UGUAGUACCAGACAUGAGGAUCACCCAUGUCGAGGACCGGUACGGCCGCCACUCGGCAGUUUGCGUCCUCAGGUACUCCGGGUAA |  |  | 13 | 15 |
| UGUCAGCGAAAGUUGACAUGCAGUGCCGGUCGAGGACCGGUACGGCCGCCACUCGAUCUCUCGUACAUGAGGAUCACCCAUGUCG | 13.4 | 13.8 |  |  |
| UUAUAAGUACCGGUCCUCAGAUCCUCAUGACGAGGACCGGUACGGCCGCCACUCGAAACAUGAGGAUCACCCAUGUAAUAAUAAU |  |  | 24.2 | 21.5 |
| UUCUUUGACGAUCUGGGUUUACCAGAUCGACGAGGACCGGUACGGCCGCCACUCGUGUUUUCUUUACAUGAGGAUCACCCAUGUU | 16.4 | 15.6 |  |  |
| UUUGACGGCGAUCUGGGUUUACCAGAUCGGCGAGGACCGGUACGGCCGCCACUCGUGUUUCUUUGACAUGAGGAUCACCCAUGUA | 39.1 | 18.4 |  |  |
